Data from ChEMBL document CHEMBL1926650, “Bioactive lignans from the rhizomes of Acorus gramineus” (J Nat Prod, 2011).

Key:
A549 = test: Cytotoxicity against human A549 cells by sulforhodamine B assay; format: functional, cell-based
SK-OV-3 = test: Cytotoxicity against human SKOV3 cells by sulforhodamine B assay; format: functional, cell-based
HUVEC [1] = test: Cytotoxicity against HUVEC by sulforhodamine B assay; format: cell-based; details: Homo sapiens
BV-2 = test: Anti-neuroinflammatory activity in mouse BV2 cells assessed as inhibition of LPS-induced NO production pretreated for 30 mins before LPS-stimulation measured after 24 hrs by Griess reaction; format: functional, cell-based
In short: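 Murine BV-2 microglia activated with LPS; NO output was estimated from nitrite, its soluble oxidation product, measured in the culture medium with the Griess reaction. The value is the IC50 for lowering that nitrite.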

SK-MEL-2 = test: Cytotoxicity against human SK-MEL-2 cells by sulforhodamine B assay; format: functional, cell-based
[2] = Cytotoxicity against LPS-stimulated mouse BV2 cells assessed as cell viability after 24 hrs by MTT assay relative to control; format: cell-based, BV-2; details: read-out: Activity
HUVEC [3] = test: Selectivity index, ratio of IC50 for HUVEC to IC50 for human SKMEL2 cells

| SMILES | IC50 (BV-2) | IC50 (A549) | IC50 (SK-OV-3) | IC50 (HUVEC [1]) | IC50 (SK-MEL-2) | viability at 24 h [2] | Ratio IC50 (HUVEC [3]) |
| --- | --- | --- | --- | --- | --- | --- | --- |
| CNC(=N)NCCC[C@H](N)C(=O)O [TILARGININE] | 15.4 µM |  |  |  |  | 98.7% |  |
| C/C=C/c1cc(OC)c(O[C@H](C)[C@H](O)c2cc(OC)c(OC)c(OC)c2)c(OC)c1 | > 200 µM | > 10 µM | > 10 µM |  | > 10 µM | 101% |  |
| COc1ccc([C@H]2O[C@H](c3cc(OC)c(OC)c(OC)c3)[C@@H](C)[C@H]2C)cc1OC [LIGRAMINOL A] | 21.5 µM | 6.92 µM | 9.44 µM | 27.2 µM | 4.53 µM | 88.6% | 6 |
| COc1cc([C@@H]2c3cc4c(cc3[C@@H](O[C@@H]3O[C@@H]5CO[C@@H](C)O[C@H]5[C@H](O)[C@H]3O)[C@H]3COC(=O)[C@H]23)OCO4)cc(OC)c1O [ETOPOSIDE] |  | 0.44 µM | 1.31 µM | 1.86 µM | 0.41 µM |  |  |
| COc1ccc([C@H]2O[C@H](c3cc(OC)c(OC)c(OC)c3)[C@@H](C)[C@@H]2C)cc1OC | 125 µM | > 10 µM | > 10 µM |  | > 10 µM | 87.3% |  |
| COc1cc([C@@H]2O[C@@H](c3cc(OC)c(O)c(OC)c3)[C@H](CO[C@@H]3O[C@H](CO)[C@@H](O)[C@H](O)[C@H]3O)[C@H]2CO)cc(OC)c1O [LIGRAMINOL B] | 23 µM | > 10 µM | > 10 µM |  | > 10 µM | 84.4% |  |

More lines, main results first:

| IC50 (BV-2) | SMILES | IC50 (A549) | IC50 (SK-OV-3) | IC50 (HUVEC [1]) | IC50 (SK-MEL-2) | viability at 24 h [2] | Ratio IC50 (HUVEC [3]) |
| --- | --- | --- | --- | --- | --- | --- | --- |
| 16.2 µM | C/C=C\c1ccc(O[C@H](C)[C@H](OC(C)=O)c2ccc(OC)c(OC)c2)c(OC)c1 [LIGRAMINOL C] | 9.54 µM | > 10 µM | 25.9 µM | > 10 µM | 90.5% |  |
| 176 µM | C/C=C/c1cc(OC)c(O[C@H](C)[C@H](O)c2ccc(OC)c(OC)c2)c(OC)c1 | > 10 µM | > 10 µM |  | > 10 µM | 102% |  |
| 18.4 µM | COc1ccc(C[C@@H](CO)Oc2ccc(CCCO)cc2OC)cc1OC [LIGRAMINOL D] | 8.28 µM | > 10 µM | 22.6 µM | > 10 µM | 98.4% |  |
| 48.4 µM | COc1ccc([C@H]2O[C@@H](c3ccc(OC)c(OC)c3)[C@H](C)[C@H]2C)cc1OC [VERAGUENSIN] | > 10 µM | > 10 µM |  | > 10 µM | 104% |  |
| > 200 µM | COc1cc(C[C@H](CO)Oc2ccc(CCCO)cc2OC)ccc1O [LIGRAMINOL E] | > 10 µM | > 10 µM |  | > 10 µM | 97.1% |  |
| 52 µM | COc1cc([C@@H](O)[C@@H](CO)Oc2ccc(CCCO)cc2OC)ccc1O | > 10 µM | > 10 µM |  | > 10 µM | 97.5% |  |
| 53 µM | COc1cc([C@H](O)[C@H](CO)Oc2ccc(CCCO)cc2OC)ccc1O | > 10 µM | > 10 µM |  | > 10 µM | 96.7% |  |
| 76 µM | COc1ccc([C@H]2O[C@H](c3ccc(OC)c(OC)c3)[C@@H](C)[C@H]2C)cc1OC [GANSCHISANDRINE] | > 10 µM | > 10 µM |  | > 10 µM | 104% |  |
